# Measurements as given in paper PMC6583924 (European journal of medicinal chemistry, 2017).
# Legend:
# [1] = target: (h)V1a (Homo sapiens, UniProt P37288); test: In vitro V1a binding assay; settings: for inhibition at 0.01 µM: read-out: % Binding inhibition (10^−8M); for inhibition at 0.001 µM: read-out: % Binding inhibition (10^−9M); for V1a binding affinity (in words): structure-activity discussion of Tables 1 and 2
# Procedure, shortened: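 [3H]AVP (0.3 nM; KD 0.5 nM) competition binding on human recombinant V1a expressed in CHO cells, 60 min at RT. Nonspecific binding was defined with 1 µM AVP. Test compounds were run at selected concentrations, two independent experiments each in duplicate, with % binding inhibition recorded. IC50 came from a one-site sigmoidal variable-slope fit; Ki was calculated by Cheng–Prusoff.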
# [2] = Lipophilicity logD7,4; format: physicochemical; settings: pH 7.4
# [3] = target: V2; settings: read-out: Ki V2; cited from earlier work
# [4] = tested on: CD-1 mouse brain; test: Effect of anesthetics on radiotracer brain uptake in CD-1 mice; format: in vivo; settings: anesthetic ip 80 mg/kg, 30 min prior the radiotracer; 30 min after radiotracer
# Sequence of (h)V1a (P37288 whole entry): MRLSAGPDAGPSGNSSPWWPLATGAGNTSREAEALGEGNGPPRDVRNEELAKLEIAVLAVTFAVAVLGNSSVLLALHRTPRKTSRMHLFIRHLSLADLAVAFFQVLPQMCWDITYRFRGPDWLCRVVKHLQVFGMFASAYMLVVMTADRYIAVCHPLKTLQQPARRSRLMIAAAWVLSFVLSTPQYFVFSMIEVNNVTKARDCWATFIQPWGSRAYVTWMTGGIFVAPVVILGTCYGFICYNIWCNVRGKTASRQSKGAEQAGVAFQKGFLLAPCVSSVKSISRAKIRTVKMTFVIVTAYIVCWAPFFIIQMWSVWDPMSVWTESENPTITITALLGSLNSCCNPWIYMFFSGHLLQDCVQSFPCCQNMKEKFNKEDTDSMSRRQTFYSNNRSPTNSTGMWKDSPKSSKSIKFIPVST
SMILES,inhibition at 0.01 µM [1] [%],inhibition at 0.001 µM [1] [%],logD [2],V1a binding affinity (in words) [1],Ki [3] [µM],Ki [1] [µM],Effect on radiotracer brain uptake [4]
"COc1cc(C(=O)N2CC3(C)CC2CC(C)(C)C3)ccc1-c1c[nH]c2cnccc12 (centres unmarked) [8e, (3Methoxy-4-(1H-pyrrolo[2,3-c]pyridin-3-yl)phenyl)(1,3,3-trimethyl-6-aza-bicyclo[3.2.1]octan-6yl)methanone]",44.2,-4.7,3.5,,,,
"COc1cc(C(=O)NC23CC4CC(CC(C4)C2)C3)ccc1-c1c[nH]c2ccccc12 [13d, N-Adamantan-1-yl-4-(1H-indol-3-yl)-3-methoxybenzamide]",4.8,7.4,5.8,,,,
"COc1cc(C(=O)N2CC3(C)CC2CC(C)(C)C3)ccc1-c1ccc(F)nc1 (centres unmarked) [8a, (4-(6Fluoropyridin-3-yl)-3-methoxyphenyl)(1,3,3-trimethyl-6-aza-bicyclo[3.2.1]octan-6yl)methanone]",33.9,2.9,3.9,lower binding affinity compared to the lead 1,,,
"COc1cc(C(=O)N2CC3(C)CC2CC(C)(C)C3)ccc1-c1c[nH]c2ccncc12 (centres unmarked) [8f, (3Methoxy-4-(1H-pyrrolo[3,2-c]pyridin-3-yl)phenyl)(1,3,3-trimethyl-6-aza-bicyclo[3.2.1]octan-6yl)methanone]",39.5,5.2,2.8,,,,
"COc1cc(C(=O)N2CCC(F)(F)CC2)ccc1-c1c[nH]c2ccccc12 [13b, (4-(1H-Indol-3-yl)-3-methoxyphenyl)(4,4-difluoropiperidin-1-yl)methanone]",9,13.7,1.6,,,,
"Cc1ccncc1-c1ccc(C(=O)N2CC3(C)CC2CC(C)(C)C3)cc1 (centres unmarked) [8i, (4-(4-Methylpyridin-3-yl)phenyl)(1,3,3-trimethyl-6-aza-bicyclo[3.2.1]octan-6-yl)methanone]",43.9,12.8,4.4,,,,
"Cc1ccncc1-c1ccc(C(=O)N2CC3(C)CC2CC(C)(C)C3)c(F)c1 (centres unmarked) [8l, (2Fluoro-4-(4-methylpyridin-3-yl)phenyl)(1,3,3-trimethyl-6-aza-bicyclo[3.2.1]octan-6yl)methanone]",19.8,2.4,4.5,poor V1a binding affinity,,,
"COc1cc(C(=O)N2CC3(C)CC2CC(C)(C)C3)ccc1-c1cn(C)c2ccccc12 (centres unmarked) [8c, (3Methoxy-4-(1-methyl-1H-indol-3-yl)phenyl)(1,3,3-trimethyl-6-aza-bicyclo[3.2.1]octan-6yl)methanone]",18.7,1.8,6,decrease in binding affinity,,,
"COc1cc(C(=O)N2CCN(C)CC2)ccc1-c1c[nH]c2ccccc12 [13a, (4-(1H-Indol-3-yl)-3-methoxyphenyl)(4-methylpiperazin-1-yl)methanone]",4.7,15.7,0.7,,,,
"Cc1ccccc1-c1ccc(C(=O)N2CC3(C)CC2CC(C)(C)C3)cc1 (centres unmarked) [8g, (2’-Methylbiphenyl-4-yl)(1,3,3-trimethyl-6-aza-bicyclo[3.2.1]octan-6-yl)methanone]",84.3,23.7,5,good binding affinity,,,
"CC1(C)CC2CC(C)(CN2C(=O)c2ccc(-c3c[nH]c4ccccc34)c(OCCF)c2)C1 (centres unmarked) [6c, (3-(2fluoroethoxy)-4-(1H-indol-3-yl)phenyl)(1,3,3-trimethyl-6-aza-bicyclo[3.2.1]octan-6yl)methanone]",92.6,45.1,4.9,high binding affinity,,,
"Cc1ccccc1-c1ccc(C(=O)N2CC3(C)CC2CC(C)(C)C3)c(F)c1 (centres unmarked) [8k, (3-Fluoro-6’-methylbiphenyl-4-yl)(1,3,3-trimethyl-6-aza-bicyclo[3.2.1]octan-6-yl)methanone]",81.2,22.8,5.8,good binding affinity,,,
"COc1cc(C(=O)N2CCCN(C)CC2)ccc1-c1c[nH]c2ccccc12 [13c, (4-(1H-Indol-3-yl)-3-methoxyphenyl)(4-methyl-1,4-diazepan-1-yl)methanone]",6.2,5.7,0.2,,,,
"COc1cc(C(=O)N2CC3(C)CC2CC(C)(C)C3)ccc1-c1cccnc1F (centres unmarked) [8b, (4-(2Fluoropyridin-3-yl)-3-methoxyphenyl)(1,3,3-trimethyl-6-aza-bicyclo[3.2.1]octan-6yl)methanone]",16,9.7,4,lower binding affinity compared to the lead 1,,,
"Cc1ncccc1-c1ccc(C(=O)N2CC3(C)CC2CC(C)(C)C3)cc1 (centres unmarked) [8j, (4-(2-Methylpyridin-3-yl)phenyl)(1,3,3-trimethyl-6-aza-bicyclo[3.2.1]octan-6-yl)methanone]",18.2,-6.6,4.4,,,,
"COc1cc(C(=O)N2CC3(C)CC2CC(C)(C)C3)ccc1-c1c[nH]c2ncccc12 (centres unmarked) [8d, (3Methoxy-4-(1H-pyrrolo[2,3-b]pyridin-3-yl)phenyl)(1,3,3-trimethyl-6-aza-bicyclo[3.2.1]octan-6yl)methanone]",28.7,4.4,2.9,,,,
"COc1cc(C(=O)N2C[C@]3(C)C[C@H]2CC(C)(C)C3)ccc1-c1c[nH]c2ccccc12 [(1S,5R)-1, (4-(1Hindol-3-yl)-3-methoxyphenyl)((1S,5R)-1,3,3-trimethyl-6-azabicyclo[3.2.1]octan-6-yl)methanone]",87.9,51.4,4.7,,0.6,0.00066,
CNC1(c2ccccc2Cl)CCCCC1=O (centres unmarked) [Ketamine],,,,,,,did not significantly change
"CC1(C)CC2CC(C)(CN2C(=O)c2ccc(-c3c[nH]c4ccccc34)cc2F)C1 (centres unmarked) [6b, (2-Fluoro-4-(1H-Indol-3-yl)phenyl)(1,3,3-trimethyl-6-aza-bicyclo[3.2.1]octan-6-yl)methanone]",77.1,33.4,4.8,lower binding affinity compared to the lead 1,,,
"COc1cc(C(=O)Nc2ccc(F)cc2)ccc1-c1c[nH]c2ccccc12 [13e, N-(4-Fluorophenyl)-4-(1H-indol-3-yl)-3-methoxybenzamide]",4.6,5,3.2,,,,
"Cc1cnccc1-c1ccc(C(=O)N2CC3(C)CC2CC(C)(C)C3)cc1 (centres unmarked) [8h, (4-(3-Methylpyridin-4-yl)phenyl)(1,3,3-trimethyl-6-aza-bicyclo[3.2.1]octan-6-yl)methanone]",28.9,10.5,4.4,,,,
